Experiments:
Type in all cases: cell-based
[1] = molecular target: Toll-like receptor 4 (Homo sapiens) (UniProt O00206); assay: Activation of TLR4 in human PBMC cells assessed as AUC of IL8 release at 10 uM after 18 hrs by ELISA relative to N-cyclohexyl-2-(4-oxo-3-phenyl-4,5-dihydro-3H-pyrimido[5,4-b]indol-2-ylthio)acetamide
Summary of the method: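 Human PBMC from buffy coats, 1 × 10^6/mL in complete RPMI, 18 h at 37 °C, 5% CO2 with compound at 10 μM; IL-8 in supernatant by ELISA, normalized to reference hit set at 100. LPS 10 ng/mL positive control.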

[2] = molecular target: T1, Toll-like receptor 4 (Mus musculus) (UniProt Q9QUK6); assay: Activation of mouse TLR4 transfected in HEK293 cells after 18 hrs by SEAP assay relative to N-cyclohexyl-2-(4-oxo-3-phenyl-4,5-dihydro-3H-pyrimido[5,4-b]indol-2-ylthio)acetamide
T1 sequence (whole entry): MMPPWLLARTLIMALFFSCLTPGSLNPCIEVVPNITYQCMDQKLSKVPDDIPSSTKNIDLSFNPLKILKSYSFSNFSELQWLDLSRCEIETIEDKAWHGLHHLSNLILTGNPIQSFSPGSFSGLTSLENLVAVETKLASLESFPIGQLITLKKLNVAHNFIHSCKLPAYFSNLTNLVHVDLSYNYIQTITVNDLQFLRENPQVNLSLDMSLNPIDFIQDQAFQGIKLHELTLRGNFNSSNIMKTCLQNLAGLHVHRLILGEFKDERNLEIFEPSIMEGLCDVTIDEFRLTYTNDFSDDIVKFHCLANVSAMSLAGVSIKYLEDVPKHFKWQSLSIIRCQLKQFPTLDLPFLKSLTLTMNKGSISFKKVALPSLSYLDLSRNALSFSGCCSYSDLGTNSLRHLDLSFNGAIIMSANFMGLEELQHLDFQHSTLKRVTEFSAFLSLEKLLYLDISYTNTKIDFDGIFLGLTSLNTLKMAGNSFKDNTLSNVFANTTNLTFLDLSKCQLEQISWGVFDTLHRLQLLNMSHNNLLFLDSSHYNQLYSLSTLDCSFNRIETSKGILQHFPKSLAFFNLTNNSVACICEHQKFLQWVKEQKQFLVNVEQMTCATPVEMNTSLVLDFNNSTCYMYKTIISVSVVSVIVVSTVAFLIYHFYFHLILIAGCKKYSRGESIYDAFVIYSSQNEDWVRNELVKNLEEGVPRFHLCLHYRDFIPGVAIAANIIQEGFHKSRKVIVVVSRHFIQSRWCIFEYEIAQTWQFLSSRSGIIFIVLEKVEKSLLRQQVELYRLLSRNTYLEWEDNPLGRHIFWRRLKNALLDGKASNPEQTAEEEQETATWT
Summary of the method: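 Mouse TLR4 HEK-Blue cells (2.5 × 10^4/well) given titrated doses 312 nM–10 μM for 18 h, 0.5% DMSO vehicle; SEAP at 630 nm. Percent-activity curves, AUC by trapezoid method, normalized to reference hit set at 100. LPS 10 ng/mL control.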

[3] = molecular target: Toll-like receptor 4 (Homo sapiens) (UniProt O00206); assay: Activation of human TLR4 transfected in HEK293 cells after 18 hrs by SEAP assay relative to N-cyclohexyl-2-(4-oxo-3-phenyl-4,5-dihydro-3H-pyrimido[5,4-b]indol-2-ylthio)acetamide; set-up: concentration or dose not given beside the values
Summary of the method: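 Human TLR4 HEK-Blue cells (2.5 × 10^4/well) given compound at 10 μM for 18 h, 0.5% DMSO vehicle; SEAP in supernatant read at 630 nm, normalized to reference hit set at 100. LPS 10 ng/mL positive control.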

[4] = molecular target: T1, Toll-like receptor 4 (Mus musculus); assay: Activation of TLR4 in C57BL/6 mouse BMDC cells assessed as AUC of IP10 release at 5 uM after 18 hrs by ELISA relative to N-cyclohexyl-2-(4-oxo-3-phenyl-4,5-dihydro-3H-pyrimido[5,4-b]indol-2-ylthio)acetamide
[5] = molecular target: T1, Toll-like receptor 4 (Mus musculus); assay: Activation of TLR4 in C57BL/6 mouse BMDC cells assessed as AUC of IL6 release after 18 hrs by ELISA relative to N-cyclohexyl-2-(4-oxo-3-phenyl-4,5-dihydro-3H-pyrimido[5,4-b]indol-2-ylthio)acetamide
Summary of the method: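 C57BL/6 bone marrow DC, 10^5 cells/well in RPMI-10% FCS, 18 h at 37 °C with titrated doses 312 nM–10 μM; supernatant IL-6 by ELISA. Each curve converted to percent activity (background subtracted, plate-adjusted), AUC by trapezoid method, normalized to reference hit set at 100 per experiment. LPS 10 ng/mL positive control; 0.5% DMSO vehicle.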

Chain of Toll-like receptor 4 (Homo sapiens) (O00206 whole entry): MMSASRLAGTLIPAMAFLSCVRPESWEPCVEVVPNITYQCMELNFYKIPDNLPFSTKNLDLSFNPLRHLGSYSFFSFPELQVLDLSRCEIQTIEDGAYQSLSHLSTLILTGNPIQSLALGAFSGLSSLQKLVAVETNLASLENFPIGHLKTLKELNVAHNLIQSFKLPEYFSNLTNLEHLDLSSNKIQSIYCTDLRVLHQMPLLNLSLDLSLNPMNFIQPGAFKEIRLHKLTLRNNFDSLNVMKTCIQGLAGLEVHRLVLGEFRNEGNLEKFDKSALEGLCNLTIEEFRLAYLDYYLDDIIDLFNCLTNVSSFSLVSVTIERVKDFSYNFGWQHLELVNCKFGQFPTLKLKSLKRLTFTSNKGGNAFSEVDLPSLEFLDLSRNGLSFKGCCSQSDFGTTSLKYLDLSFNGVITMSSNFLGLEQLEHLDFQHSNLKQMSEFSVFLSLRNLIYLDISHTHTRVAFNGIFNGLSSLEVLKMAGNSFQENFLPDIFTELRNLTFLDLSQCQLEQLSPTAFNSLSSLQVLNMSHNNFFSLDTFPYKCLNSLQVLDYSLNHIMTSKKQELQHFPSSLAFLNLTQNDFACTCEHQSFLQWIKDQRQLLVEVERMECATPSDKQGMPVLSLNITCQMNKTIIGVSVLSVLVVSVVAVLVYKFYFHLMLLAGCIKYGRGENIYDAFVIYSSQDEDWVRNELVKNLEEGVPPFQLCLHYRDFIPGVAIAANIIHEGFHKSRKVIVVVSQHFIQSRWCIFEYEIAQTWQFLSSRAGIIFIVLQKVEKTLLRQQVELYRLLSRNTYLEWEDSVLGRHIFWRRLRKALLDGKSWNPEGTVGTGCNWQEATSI

| Activity [1] | Activity [2] | Activity [3] | Activity [4] | Activity [5] | Compound |
| --- | --- | --- | --- | --- | --- |
| 27% | 56% | 40% | 61% | 71% | O=C(CSc1nc2c([nH]c3ccccc32)c(=O)n1C1CCCCC1)NC1CCCCC1 |
| < 1% | < 1% | < 1% | < 1% | < 1% | CCCCCCCC/C=C\CCCCCCCC(=O)OC[C@H](COP(=O)(O)OCCNC(=O)CSc1nc2c([nH]c3ccccc32)c(=O)n1-c1ccccc1)OC(=O)CCCCCCC/C=C\CCCCCCCC |
| < 1% | 2% | 21% | < 1% | < 1% | O=C(CSc1nc2c([nH]c3ccccc32)c(=O)n1-c1ccccc1)Nc1ccc2ccccc2c1 |
| 5% | 1% | 1% | < 1% | < 1% | O=C(CSc1nc2c([nH]c3ccccc32)c(=O)n1CCc1ccccc1)NC1CCCCC1 |
| 25% | 42% | 23% | 40% | 40% | CCCCCNC(=O)CSc1nc2c([nH]c3ccccc32)c(=O)n1-c1ccccc1 |
| 61% | 43% | 71% | 54% | 36% | O=C(CSc1nc2c([nH]c3ccccc32)c(=O)n1-c1ccccc1)Nc1ccccc1F |
| 6% | 17% | 13% | 55% | 12% | CCCC(C)NC(=O)CSc1nc2c([nH]c3ccccc32)c(=O)n1-c1ccccc1 (stereo not given) |

More lines, now with the values behind:

| Compound | Activity [1] | Activity [2] | Activity [3] | Activity [4] | Activity [5] |
| --- | --- | --- | --- | --- | --- |
| O=C(CSc1nc2c([nH]c3ccccc32)c(=O)n1-c1ccccc1)NC1CCCCCC1 | 118% | 99% | 100% | 107% | 126% |
| O=C(CSc1nc2c([nH]c3ccccc32)c(=O)n1-c1ccc2ccccc2c1)NC1CCCCC1 | < 1% | 6% | 3% | < 1% | 3% |
| O=C(CSc1nc2c([nH]c3ccccc32)c(=O)n1-c1ccccc1)NC1CCCC1 | 5% | 28% | 23% | 52% | 53% |
| O=C(CSc1nc2c([nH]c3ccccc32)c(=O)n1-c1ccccc1)Nc1ccc(F)cc1 | 107% | 81% | 108% | 70% | 103% |
| Cc1ccc(-n2c(SCC(=O)NC3CCCCC3)nc3c([nH]c4ccccc43)c2=O)cc1 | 6% | 2% | 2% | < 1% | < 1% |
| Cc1cccc(NC(=O)CSc2nc3c([nH]c4ccccc43)c(=O)n2-c2ccccc2)c1 | 54% | 13% | 116% | 55% | 19% |
| NC(=O)Cn1c2ccccc2c2nc(SCC(=O)NC3CCCCC3)n(-c3ccccc3)c(=O)c21 | 4% | 8% | 11% | 1% | 1% |
| CN(C(=O)CSc1nc2c3ccccc3n(C)c2c(=O)n1-c1ccccc1)C1CCCCC1 | 5% | 1% | < 1% | < 1% | < 1% |
| CCCCCCCCCCCCn1c2ccccc2c2nc(SCC(=O)NC3CCCCC3)n(-c3ccccc3)c(=O)c21 | < 1% | 4% | 10% | < 1% | < 1% |
| O=C(CSc1nc2c([nH]c3ccccc32)c(=O)n1-c1ccccc1)NC1CCCCCCC1 | 73% | 95% | 64% | 98% | 114% |
| CCCCCCNC(=O)CSc1nc2c([nH]c3ccccc32)c(=O)n1-c1ccccc1 | 7% | 4% | 8% | < 1% | < 1% |
